# Test results reported in ChEMBL document CHEMBL2384974, “Discovery and synthesis of novel 4-aminopyrrolopyrimidine Tie-2 kinase inhibitors for the treatment of solid tumors” (Bioorg Med Chem Lett, 2013).
# pIC50: −log10 of the molar value. The source made the active and inactive calls. The calls are words filed in the database; no cut-off is given here.
# Experiments:
# [1] = target: Epidermal growth factor receptor (Homo sapiens, UniProt P04626+P00533+Q15303+P21860); assay: Inhibition of human EGFR extracellular domain/TIE2 intracellular domain transfected in mouse NIH/3T3 cells assessed as phosphotyrosine level preincubated for 60 mins followed by EGF stimulation by DELFIA assay; format: cell-based; conditions: nih3t3
# Method in brief: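 NIH/3T3 fibroblasts stably transfected with a chimera of human EGFR extracellular domain and human Tie-2 intracellular domain. Cells were exposed to compound for 60 min, stimulated with EGF, then fixed. Phosphotyrosine was read with an Eu-labeled antibody by DELFIA. In washout runs, medium was replaced with fresh medium and cells were stimulated at set times.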
# Angiopoietin-1 receptor [2] = target: T1, Angiopoietin-1 receptor (Homo sapiens, UniProt Q02763); assay: Inhibition of GST-fused TIE2 (unknown origin) using poly[Glu:Tyr] as substrate assessed as phosphotyrosine level by ELISA
# Method in brief: (§1)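 ELISA on poly-Glu-Tyr-coated plates using a GST-Tie-2 kinase fusion protein and 100 µM ATP. Phosphorylated product was detected with HRP-conjugated anti-phosphotyrosine monoclonal antibody (PY20). For reversibility, enzyme was preincubated with compound for 15 min before ATP was added. Kinetics were run with titrated ATP.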
# Homo sapiens = organism: Homo sapiens; assay: Inhibition of IKr (unknown origin)
# [3] = Volume of distribution at steady state in Sprague-Dawley rat at 0.164 mg/kg, iv; format: ADME, organism-based; parameters: dose 0.164 mg/kg, route intravenous; conditions: in vivo, read-out: Vdss
# Method in brief: (§2)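 Male Sprague–Dawley rats, fed, given a single 0.164 mg/kg IV dose. Clearance, steady-state volume of distribution and half-life were derived from plasma levels.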
# [4] = Cmax in Sprague-Dawley rat at 4.2 mg/kg, po; format: ADME, organism-based; parameters: dose 4.2 mg/kg, route oral; conditions: in vivo
# Method in brief: (§3)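 Ultrafasted Sprague–Dawley rats given 4.2 mg/kg as an oral suspension. Cmax, Tmax, hepatic extraction (Eh) and oral bioavailability were derived from systemic plasma levels.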
# [5] = Tmax in Sprague-Dawley rat at 4.2 mg/kg, po; format: ADME, organism-based; parameters: dose 4.2 mg/kg, route oral; conditions: in vivo; method in brief: as §3
# [6] = target: Voltage-gated inwardly rectifying potassium channel KCNH2 (Homo sapiens, UniProt Q12809); assay: Inhibition of human ERG
# [7] = Half life in Sprague-Dawley rat at 0.164 mg/kg, iv; format: ADME, organism-based; parameters: dose 0.164 mg/kg, route intravenous; conditions: in vivo; method in brief: as §2
# [8] = Metabolic stability in rat liver microsomes assessed as hepatic extraction ratio; format: ADME, Microsome; conditions: read-out: ERH
# [9] = target: Vascular endothelial growth factor receptor 2 (Homo sapiens, UniProt P35968); assay: Inhibition of KDR (unknown origin)
# C6 [10] = assay: Antitumor activity against rat C6 cells lacking human TIE2 xenografted in mouse assessed as tumor growth inhibition at 10 mg/kg, po qd after 10 days relative to control; format: functional; conditions: C6, 240 h, read-out: TGI
# Method in brief: (§4)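 Oral dosing once or twice daily at 10 or 33 mg/kg for 10 days in the C6 rat glioblastoma xenograft model. The C6 line was uninfected parental cells without human Tie-2. Read-out was percent tumor growth inhibition.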
# Rattus norvegicus = assay: Metabolic stability in Sprague-Dawley rat assessed as hepatic extraction at 4.2 mg/kg, po; format: ADME, organism-based; parameters: dose 4.2 mg/kg, route oral; conditions: in vivo; method in brief: as §3
# [11] = Clearance in Sprague-Dawley rat at 0.164 mg/kg, iv; format: ADME, organism-based; parameters: dose 0.164 mg/kg, route intravenous; conditions: in vivo; method in brief: as §2
# C6 [12] = assay: Antitumor activity against rat C6 cells lacking human TIE2 xenografted in mouse assessed as tumor growth inhibition at 33 mg/kg, po bid after 10 days; format: functional, organism-based; parameters: dose 33 mg/kg; method in brief: as §4
# [13] = target: Platelet-derived growth factor receptor beta (Homo sapiens, UniProt P09619); assay: Inhibition of PDGFR (unknown origin)
# Mus musculus [14] = assay: Inhibition of human TIE2 phosphorylation expressed in rat C6 cells xenografted in po dosed mouse; format: functional, organism-based
# Method in brief: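 Ex vivo assay in C6 rat glioblastoma clones overexpressing human Tie-2 from a retroviral construct, after a single oral dose. Frozen tumors were homogenized in lysis buffer and lysates captured on antibody-coated plates, with HRP-labeled antibody detection. Plasma and tumor drug levels were measured by LC–MS.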
# [15] = Permeability across basolateral to apical side in human Caco2 cells expressing p-gp; format: ADME, cell-based; conditions: Caco-2, read-out: permeability
# [16] = Solubility of the compound; format: physicochemical
# [17] = target: Fibroblast growth factor receptor (Homo sapiens, UniProt P22607+P11362+P22455+P21802); assay: Inhibition of FGFR (unknown origin); format: protein assay
# [18] = Mutagenic activity in micronucleus (unknown origin); format: ADME
# C6 [19] = assay: Antitumor activity against rat C6 cells lacking human TIE2 xenografted in mouse assessed as tumor growth inhibition at 10 mg/kg, po bid after 10 days relative to control; format: functional; conditions: C6, 240 h, read-out: TGI; method in brief: as §4
# [20] = Metabolic stability in human liver microsomes assessed as hepatic extraction ratio; format: ADME, Microsome; conditions: read-out: ERH
# [21] = Oral bioavailability in Sprague-Dawley rat at 4.2 mg/kg; format: ADME, organism-based; conditions: in vivo; method in brief: as §3
# Salmonella typhimurium = assay: Mutagenic activity in Salmonella typhimurium by Ames assay; format: toxicity, organism-based; conditions: salmonella enterica subsp. enterica serovar typhimurium
# Mus musculus [22] = assay: Toxicity in mouse xenografted with rat C6 cells lacking human TIE2 assessed as body weight loss at 10 to 33 mg/kg, po after 10 days; format: organism-based; parameters: dose 10-33 mg/kg, route oral; conditions: in vivo, 240 h
# [23] = Efflux ratio of permeability across basolateral to apical side over apical to basolateral side in human Caco2 cells expressing p-gp; format: ADME, cell-based; conditions: Caco-2
# [24] = target: Epidermal growth factor receptor (Homo sapiens, UniProt P00533); assay: Inhibition of EGFR (unknown origin)
# [25] = Inhibition of cytochrome P450 (unknown origin); format: ADME, Homo sapiens
# C6 [26] = assay: Antitumor activity against rat C6 cells lacking human TIE2 xenografted in mouse assessed as tumor growth inhibition at 33 mg/kg, po qd after 10 days relative to control; format: functional; conditions: C6, 240 h, read-out: TGI; method in brief: as §4
# [27] = target: Proto-oncogene tyrosine-protein kinase Src (Homo sapiens, UniProt P12931); assay: Inhibition of SRC (unknown origin)
# Angiopoietin-1 receptor [28] = target: T1, Angiopoietin-1 receptor; assay: Inhibition of TIE2 (unknown origin); method in brief: as §1
# [29] = target: Tyrosine-protein kinase Lck (Homo sapiens, UniProt P06239); assay: Inhibition of LCK (unknown origin)
# [30] = Permeability across apical to basolateral side in human Caco2 cells expressing p-gp; format: ADME, cell-based; conditions: Caco-2, read-out: permeability
# T1 sequence (Q02763 whole entry, the tested form may be a part): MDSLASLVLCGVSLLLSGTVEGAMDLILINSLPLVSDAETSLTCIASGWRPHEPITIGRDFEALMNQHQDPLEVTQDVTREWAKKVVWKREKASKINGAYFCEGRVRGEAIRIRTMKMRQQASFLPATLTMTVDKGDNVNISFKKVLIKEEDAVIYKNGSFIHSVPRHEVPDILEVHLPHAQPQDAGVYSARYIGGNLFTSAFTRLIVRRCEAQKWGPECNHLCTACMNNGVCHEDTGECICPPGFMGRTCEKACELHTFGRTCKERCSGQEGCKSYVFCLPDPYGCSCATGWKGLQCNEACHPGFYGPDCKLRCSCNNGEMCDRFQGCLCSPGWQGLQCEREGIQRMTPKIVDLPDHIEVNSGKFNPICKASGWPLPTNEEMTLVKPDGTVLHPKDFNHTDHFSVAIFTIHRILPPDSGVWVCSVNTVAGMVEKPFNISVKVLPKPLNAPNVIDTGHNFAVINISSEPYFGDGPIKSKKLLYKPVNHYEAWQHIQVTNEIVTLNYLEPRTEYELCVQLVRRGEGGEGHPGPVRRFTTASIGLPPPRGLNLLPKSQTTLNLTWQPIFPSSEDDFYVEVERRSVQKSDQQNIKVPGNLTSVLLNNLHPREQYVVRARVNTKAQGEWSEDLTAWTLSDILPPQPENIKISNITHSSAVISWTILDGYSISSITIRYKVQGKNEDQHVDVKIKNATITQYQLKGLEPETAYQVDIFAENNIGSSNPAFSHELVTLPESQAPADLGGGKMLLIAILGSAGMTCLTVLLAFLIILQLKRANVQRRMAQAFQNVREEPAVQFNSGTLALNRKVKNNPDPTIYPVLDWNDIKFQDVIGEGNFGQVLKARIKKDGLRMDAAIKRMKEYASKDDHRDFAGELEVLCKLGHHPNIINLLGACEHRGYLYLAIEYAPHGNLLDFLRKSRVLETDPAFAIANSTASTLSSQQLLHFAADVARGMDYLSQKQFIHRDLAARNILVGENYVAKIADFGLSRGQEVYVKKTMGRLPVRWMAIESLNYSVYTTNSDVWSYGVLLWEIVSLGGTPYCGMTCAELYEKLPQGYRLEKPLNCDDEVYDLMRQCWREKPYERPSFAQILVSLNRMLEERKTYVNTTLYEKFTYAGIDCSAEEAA
# Vascular endothelial growth factor receptor 2, sequence (P35968 whole entry): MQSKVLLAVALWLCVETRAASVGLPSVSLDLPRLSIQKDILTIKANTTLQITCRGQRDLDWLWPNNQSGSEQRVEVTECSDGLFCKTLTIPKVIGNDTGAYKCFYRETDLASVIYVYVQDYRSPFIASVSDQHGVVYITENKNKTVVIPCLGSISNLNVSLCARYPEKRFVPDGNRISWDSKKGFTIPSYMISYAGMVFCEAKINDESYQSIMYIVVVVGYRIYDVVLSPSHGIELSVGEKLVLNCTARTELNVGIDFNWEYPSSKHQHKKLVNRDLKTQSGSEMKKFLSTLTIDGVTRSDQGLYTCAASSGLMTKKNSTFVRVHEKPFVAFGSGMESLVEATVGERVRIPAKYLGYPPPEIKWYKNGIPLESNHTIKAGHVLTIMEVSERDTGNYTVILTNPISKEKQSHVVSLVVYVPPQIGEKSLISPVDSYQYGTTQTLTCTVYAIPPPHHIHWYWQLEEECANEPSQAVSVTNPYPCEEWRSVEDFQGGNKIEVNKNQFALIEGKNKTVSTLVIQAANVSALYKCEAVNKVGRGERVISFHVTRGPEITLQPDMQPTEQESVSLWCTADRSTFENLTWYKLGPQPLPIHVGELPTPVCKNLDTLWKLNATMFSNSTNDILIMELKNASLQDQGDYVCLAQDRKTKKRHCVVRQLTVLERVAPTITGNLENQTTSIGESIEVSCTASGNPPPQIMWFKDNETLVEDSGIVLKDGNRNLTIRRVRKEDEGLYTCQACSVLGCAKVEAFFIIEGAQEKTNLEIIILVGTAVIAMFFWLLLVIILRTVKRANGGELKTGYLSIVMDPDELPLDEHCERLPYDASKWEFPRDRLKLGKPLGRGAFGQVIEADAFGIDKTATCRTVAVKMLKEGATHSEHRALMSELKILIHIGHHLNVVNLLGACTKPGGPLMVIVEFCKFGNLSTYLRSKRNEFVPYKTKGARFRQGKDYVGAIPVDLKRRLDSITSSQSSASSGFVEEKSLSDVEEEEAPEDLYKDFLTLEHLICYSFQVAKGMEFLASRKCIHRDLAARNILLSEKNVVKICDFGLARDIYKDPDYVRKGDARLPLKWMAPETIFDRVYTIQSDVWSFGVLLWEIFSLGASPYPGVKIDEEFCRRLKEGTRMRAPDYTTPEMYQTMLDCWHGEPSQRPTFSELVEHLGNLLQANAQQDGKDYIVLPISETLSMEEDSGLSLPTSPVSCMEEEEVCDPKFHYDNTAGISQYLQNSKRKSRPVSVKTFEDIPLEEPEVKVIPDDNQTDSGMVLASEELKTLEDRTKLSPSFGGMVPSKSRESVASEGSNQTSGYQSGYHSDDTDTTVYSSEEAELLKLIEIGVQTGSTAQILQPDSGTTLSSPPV
# Platelet-derived growth factor receptor beta, sequence (P09619 whole entry): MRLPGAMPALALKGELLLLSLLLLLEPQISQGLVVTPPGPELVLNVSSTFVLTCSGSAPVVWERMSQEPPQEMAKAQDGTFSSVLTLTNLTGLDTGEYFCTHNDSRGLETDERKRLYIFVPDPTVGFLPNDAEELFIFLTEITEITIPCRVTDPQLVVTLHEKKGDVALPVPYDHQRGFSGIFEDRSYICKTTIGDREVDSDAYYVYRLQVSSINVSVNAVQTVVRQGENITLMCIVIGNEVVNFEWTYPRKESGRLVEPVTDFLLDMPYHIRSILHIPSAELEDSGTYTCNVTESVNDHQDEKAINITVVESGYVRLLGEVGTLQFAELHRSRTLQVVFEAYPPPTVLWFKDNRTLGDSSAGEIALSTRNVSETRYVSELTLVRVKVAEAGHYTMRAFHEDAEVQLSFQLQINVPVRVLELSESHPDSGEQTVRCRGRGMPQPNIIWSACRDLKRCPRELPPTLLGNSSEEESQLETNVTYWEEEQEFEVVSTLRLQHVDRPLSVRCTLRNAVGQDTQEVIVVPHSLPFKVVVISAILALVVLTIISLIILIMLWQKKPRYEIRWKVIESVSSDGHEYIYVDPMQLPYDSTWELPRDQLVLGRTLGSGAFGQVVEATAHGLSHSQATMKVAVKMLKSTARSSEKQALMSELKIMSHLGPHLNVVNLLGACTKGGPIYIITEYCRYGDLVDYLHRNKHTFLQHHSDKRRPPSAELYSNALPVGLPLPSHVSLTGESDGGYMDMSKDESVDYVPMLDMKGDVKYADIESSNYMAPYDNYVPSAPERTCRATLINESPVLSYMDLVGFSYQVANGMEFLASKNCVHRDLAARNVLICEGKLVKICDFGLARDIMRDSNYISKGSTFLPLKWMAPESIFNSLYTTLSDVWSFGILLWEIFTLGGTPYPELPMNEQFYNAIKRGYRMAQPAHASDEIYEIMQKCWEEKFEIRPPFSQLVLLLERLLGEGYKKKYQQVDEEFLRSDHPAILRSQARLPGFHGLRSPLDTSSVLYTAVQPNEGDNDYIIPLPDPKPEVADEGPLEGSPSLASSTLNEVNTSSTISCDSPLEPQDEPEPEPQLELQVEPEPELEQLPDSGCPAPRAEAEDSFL
# Epidermal growth factor receptor (Homo sapiens, UniProt P00533), sequence (P00533 whole entry): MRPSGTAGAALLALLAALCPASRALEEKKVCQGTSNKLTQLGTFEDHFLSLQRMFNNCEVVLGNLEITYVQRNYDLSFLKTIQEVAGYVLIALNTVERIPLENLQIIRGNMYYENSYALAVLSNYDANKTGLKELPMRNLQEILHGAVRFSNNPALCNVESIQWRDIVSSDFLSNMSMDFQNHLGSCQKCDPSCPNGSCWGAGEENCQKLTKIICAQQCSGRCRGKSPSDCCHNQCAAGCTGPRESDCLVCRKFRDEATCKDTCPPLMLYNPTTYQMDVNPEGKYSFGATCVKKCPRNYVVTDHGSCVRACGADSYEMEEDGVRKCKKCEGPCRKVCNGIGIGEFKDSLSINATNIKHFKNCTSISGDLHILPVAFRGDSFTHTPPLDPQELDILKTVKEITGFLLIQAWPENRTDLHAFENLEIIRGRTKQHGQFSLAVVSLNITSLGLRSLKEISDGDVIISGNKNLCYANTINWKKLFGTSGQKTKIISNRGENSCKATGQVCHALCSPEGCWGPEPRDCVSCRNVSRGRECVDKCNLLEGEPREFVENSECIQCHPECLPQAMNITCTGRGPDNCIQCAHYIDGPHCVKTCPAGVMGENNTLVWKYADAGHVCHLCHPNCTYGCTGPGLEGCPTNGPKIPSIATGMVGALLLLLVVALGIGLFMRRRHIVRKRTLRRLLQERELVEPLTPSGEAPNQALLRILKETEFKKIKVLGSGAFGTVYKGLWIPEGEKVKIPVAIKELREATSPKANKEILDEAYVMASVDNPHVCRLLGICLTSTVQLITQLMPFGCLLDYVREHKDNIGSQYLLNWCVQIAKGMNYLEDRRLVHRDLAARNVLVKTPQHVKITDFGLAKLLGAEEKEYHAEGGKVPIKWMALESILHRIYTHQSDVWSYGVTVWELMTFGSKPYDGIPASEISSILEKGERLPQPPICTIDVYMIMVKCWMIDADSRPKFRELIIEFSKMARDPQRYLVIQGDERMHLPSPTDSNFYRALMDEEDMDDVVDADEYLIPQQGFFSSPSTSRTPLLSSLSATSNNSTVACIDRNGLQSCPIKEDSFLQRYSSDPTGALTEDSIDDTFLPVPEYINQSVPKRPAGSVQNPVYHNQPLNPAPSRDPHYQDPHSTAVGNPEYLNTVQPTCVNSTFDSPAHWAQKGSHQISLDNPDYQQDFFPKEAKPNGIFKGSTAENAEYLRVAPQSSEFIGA
smiles,measurement,setting,value
Nc1ncnc2c1c(C(=O)c1ccc(NS(=O)(=O)c3c(F)cccc3F)cc1)cn2C1CCCC1,IC50,[1],769 nM
same,pIC50,Angiopoietin-1 receptor [2],6.13
CC(C)n1cc(C(=O)c2cccc(NC(=O)Nc3ccc(Cl)cc3)c2)c2c(N)ncnc21,IC20,Homo sapiens,1000 nM
same,Vd,[3],0.9 L/kg
same,Cmax,[4],1720 ng/mL
same,Tmax,[5],45 min
same,inhibition (INH),[6],Active
same,half-life,[7],24 min
same,hepatic extraction ratio,[8],0.52
same,pIC50,[9],< 5.00
same,inhibition in vivo at 10 mg/kg,C6 [10],40%
same,Stability,Rattus norvegicus,27 mL/min/kg
same,clearance,[11],38 mL/min/kg
same,TGI,C6 [12],Active
same,pIC50,[13],5.85
same,inhibition,Mus musculus [14],Active
same,Papp B→A,[15],9.5 ×10⁻⁶ cm/s
same,solubility,[16],35 µg/mL
same,IC50,[17],> 10000 nM
same,Activity,[18],Toxic
same,inhibition in vivo at 10 mg/kg,C6 [19],70%
same,hepatic extraction ratio,[20],0.46
same,bioavailability,[21],100%
same,Activity,Salmonella typhimurium,Non-toxic
same,Activity,Mus musculus [22],Non-toxic
same,efflux ratio,[23],1.5
same,pIC50,[24],< 5.00
same,pIC50,[25],< 5.52
same,inhibition in vivo at 33 mg/kg,C6 [26],60%
Cc1ccc(F)c(NC(=O)Nc2cccc(C(=O)c3cn(C4CCCC4)c4ncnc(N)c34)c2)c1,IC50,[1],0.89 nM
same,hepatic extraction ratio,[8],0.8
same,pIC50,Angiopoietin-1 receptor [2],7.92
same,efflux ratio,[23],9.2
Nc1ncnc2c1c(C(=O)c1ccc(NC(=O)Nc3c(F)cccc3F)cc1)cn2C1CCCC1,IC50,[1],254 nM
same,pIC50,Angiopoietin-1 receptor [2],6.46
COc1cc(-c2cn([C@H]3CC[C@H](N4CCN(C)CC4)CC3)c3ncnc(N)c23)ccc1NS(=O)(=O)c1ccccc1,pIC50,[27],< 5.52
same,pIC50,Angiopoietin-1 receptor [28],6.86
same,pIC50,[9],< 5.52
same,pIC50,[29],< 5.52
Nc1ncnc2c1c(C(=O)c1cccc(NS(=O)(=O)c3c(F)cccc3F)c1)cn2C1CCCC1,IC50,[1],253 nM
same,pIC50,Angiopoietin-1 receptor [2],6.37
same,efflux ratio,[23],4.7
Nc1ncnc2c1c(-c1nc3ccc(NS(=O)(=O)c4c(F)cccc4F)cc3[nH]1)cn2C1CCCC1,IC50,[1],518 nM
same,hepatic extraction ratio,[8],0.69
same,pIC50,Angiopoietin-1 receptor [2],6.25
Nc1ncnc2c1c(Cc1cccc(NS(=O)(=O)c3c(F)cccc3F)c1)cn2C1CCCC1,pIC50,Angiopoietin-1 receptor [2],< 5.00
Nc1ncnc2c1c(C(=O)c1cccc(NC(=O)Nc3ccc(Cl)cc3)c1)cn2C1CCCC1,IC50,[1],4.6 nM
same,hepatic extraction ratio,[8],0.7
same,pIC50,Angiopoietin-1 receptor [2],7.35
same,efflux ratio,[23],17
COc1ccc(C)cc1NC(=O)Nc1cccc(C(=O)c2cn(C3CCCC3)c3ncnc(N)c23)c1,IC50,[1],0.69 nM
same,hepatic extraction ratio,[8],0.69
same,pIC50,Angiopoietin-1 receptor [2],8.06
same,efflux ratio,[23],9.4
Nc1ncnc2c1c(-c1nc3ccc(NC(=O)Nc4c(F)cccc4F)cc3[nH]1)cn2C1CCCC1,IC50,[1],112 nM
same,hepatic extraction ratio,[8],0.9
same,pIC50,Angiopoietin-1 receptor [2],6.62
same,efflux ratio,[23],3.2
Nc1ncnc2c1c(C(=O)c1cccc(NC(=O)Nc3ccc(Cl)cc3Cl)c1)cn2C1CCCC1,IC50,[1],1.2 nM
same,efflux ratio,[23],1.9
Nc1ncnc2c1c(C(=O)c1cccc(NC(=O)Nc3c(F)cccc3F)c1)cn2C1CCCC1,Papp A→B,[30],7.7 ×10⁻⁶ cm/s
same,IC50,[1],67 nM
same,hepatic extraction ratio,[8],0.83
same,pIC50,[9],5.51
same,pIC50,Angiopoietin-1 receptor [2],6.44
same,pIC50,[13],< 5.30
same,efflux ratio,[23],3.5
